STAT1 blocker: inhibitors of IFN-gamma induced STAT1 signaling; NIH 3T3 STAT1-luciferase reporter, luminescence; inhibition, % at 5.5 µM; actives 0.35% (n = 200,000); AID 920;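 active = inhibition above a set limit, the mean inhibition across all tested compounds plus 3 SD, cut at about 34% in these data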
STAT1 act: increases IFN-gamma driven STAT1 reporter signal | NIH 3T3 STAT1-luciferase reporter, luminescence; 100% = IFN-gamma alone, no compound | activation (% of control), % at 5.5 µM | actives 2.6% (n = 200,000);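 active = activation above the screen-wide mean activation plus 3 SD, cut at about 130% in these data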
STAT3 act: increases IL-6 driven STAT3 reporter signal | U3A cells, IL-6 STAT3-luciferase reporter, luminescence; 100% = signal with IL-6 EC80 alone | activation (% of control), % at 5.6 µM | actives 0.91% (n = 190,000);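 active = activation above the screen-wide mean of compound activation plus 3 SD, cut at about 130% in these data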
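Test system: Human STAT1-deficient U3A cells with stable STAT3-luciferase reporter | Also added: Interleukin-6, 33 ng/mL | Timing: Compound pre-incubation 1 h before IL-6, then 6 h stimulation at 37 °C | Technique: Luciferase reporter luminescence | Read-out: Percent of IL-6-only median luminescence | Benchmarks: IL-6-only wells as 100% reference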
APP 5'UTR act: APP 5'UTR luciferase reporter activation; SH-SY5Y APP 5'UTR luciferase reporter, luminescence; zero percent = DMSO vehicle wells; actives 1% (n = 190,000); activation, % at 2 µM;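 active = activation above a set limit, based on mean plus 3 SD of controls, cut at about 140% in these data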
NF-kB neuron act: NF-kB expression increase, human neuronal cells; fold change at 12.5 µM; AID 1239; actives 1.6% (n = 190,000); NF-kB reporter expression; stronger effect = higher value; in the data active = fold change above about 3.3
STAT3 inh: STAT3 signaling inhibition; U3A cells, IL-6 STAT3-luciferase reporter, luminescence; host cell line lacks STAT1; inhibition, % at 5.5 µM; actives 0.89% (n = 190,000); AID 862;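 active = inhibition above the mean inhibition across all screened compounds plus 3 SD, cut at about 44% in these data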
STAT1 activ conf: confirmation of STAT1 signaling activators. shares compounds with STAT1 act. NIH 3T3 STAT1-luciferase reporter, IFN-gamma potentiation, luminescence; 100% = IFN-gamma EC80 alone, no compound. activation (% of control), % at 5.7 µM. actives 97% (n = 1,200). AID 1262;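 active = activation above a set limit carried over from the earlier primary STAT1 screen, cut at about 140% in these data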
NFkB act STAT1ct: activates NF-kappaB, counter-screen to STAT1 activators | shares compounds with STAT1 act | HEK293T NF-kB luciferase reporter, TNF-alpha stimulated, luminescence; 100% = TNF-alpha with vehicle only | activation (% of control), % at 5.7 µM | actives 43% (n = 1,200) | AID 1306;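 active = activation above the mean of solvent-only control wells plus 3 SD, set per campaign, cut at about 130% in these data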;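 note: TNF-alpha given at a submaximal dose yielding about 80% of full reporter signal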
STAT3 act STAT1c: human STAT3 activation in STAT1 activator counter-screen; AID 1316; activation (% of control), % at 5.7 µM; U3A cells STAT3-luciferase reporter, IL-6, luminescence; cells lack STAT1; 100 = IL-6 alone, no compound effect; actives 46% (n = 1,200); shares compounds with STAT1 act;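 active = activation above the solvent-only control well mean plus 3 SD, set per plate batch, cut at about 110% in these data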;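 note: higher means more STAT3 reporter activation so hits are non-selective activators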
Large screens that a line does not name were inactive (follow-up assays come after a bar, where shown). Hits are enriched below; roughly 4.9% of the tested compounds scored in any of these assays.

Cc1nc2nc(-c3cccs3)cn2nc1C	STAT1 act 152.5 | STAT1 activ conf 165.4 | NFkB act STAT1ct 134.4 | STAT3 act STAT1c inactive
CCN(CC(=O)NCc1ccc(Cl)cc1)C(=O)c1ccc(S(=O)(=O)N(C)C)cc1	none
CC1=NN(c2ccccc2)C(=O)/C1=C/c1c(O)n(-c2ccc(F)cc2)[nH]c1=O	STAT1 act 153 | STAT1 activ conf 177 | NFkB act STAT1ct inactive | STAT3 act STAT1c 132
CCOC(=O)c1ccc2nc(NC(C)=O)sc2c1	STAT1 act 160.6 | STAT1 activ conf 167.9 | NFkB act STAT1ct inactive | STAT3 act STAT1c inactive
COc1ccc(-c2cc(=O)c3ccccc3s2)cc1	STAT1 act 179, NF-kB neuron act 5.6 | STAT1 activ conf 223 | NFkB act STAT1ct 136 | STAT3 act STAT1c 120
CC(=O)c1ccc(NC(=O)/C(Cl)=C/c2ccccc2)cc1	STAT1 act 154, APP 5'UTR act 168, NF-kB neuron act 6.4 | STAT1 activ conf 200 | NFkB act STAT1ct inactive | STAT3 act STAT1c 115
O=C(NCCc1ccccc1)c1ccc(Cl)c([N+](=O)[O-])c1	none
Cc1ccc2nc(NC(=O)c3ccc(OCC4CCCO4)cc3)sc2c1 (stereo not drawn)	STAT1 act 158 | STAT1 activ conf 148 | NFkB act STAT1ct inactive | STAT3 act STAT1c inactive
O=[N+]([O-])c1cccnc1NCCc1ccccc1	STAT1 act 151.2 | STAT1 activ conf 163.2 | NFkB act STAT1ct inactive | STAT3 act STAT1c 116.7
O=C(CCc1ccccn1)N1CCCC(CNS(=O)(=O)c2cccs2)C1 (stereo not drawn)	none
CCCCNC(=O)c1cc(-c2ccc(OC)c(OC)c2)on1	none
Cn1cc(Cl)c(C(=O)Nc2nc3ccc(Cl)cc3s2)n1	STAT1 act 151.3 | STAT1 activ conf 171.4 | NFkB act STAT1ct 137.6 | STAT3 act STAT1c inactive
Cc1ccc2nc(-c3ccc(S(=O)(=O)N4CCOCC4)cc3)cn2c1	none
COc1cc(C2C3=C(CC(C)(C)CC3=O)OC3=C2C(=O)CC(C)(C)C3)cc([N+](=O)[O-])c1O	none
COc1ccc(-c2csc(NC(=O)c3ccco3)n2)cc1	STAT1 act 153, APP 5'UTR act 137, NF-kB neuron act 4.2 | STAT1 activ conf 164 | NFkB act STAT1ct inactive | STAT3 act STAT1c inactive
Fc1ccccc1N1CCN(c2cnc3ccccc3n2)CC1	STAT1 act 168, NF-kB neuron act 6.3 (no result: APP 5'UTR act) | STAT1 activ conf 245 | NFkB act STAT1ct inactive | STAT3 act STAT1c inactive
Cc1ccc2nc(NC(=O)c3ccc(NS(=O)(=O)c4cccs4)cc3)sc2c1	none
Cc1ccc(N/C=C(/C#N)c2ccsc2)cc1C	STAT1 act 193, NF-kB neuron act 5.2 | STAT1 activ conf 235 | NFkB act STAT1ct 156 | STAT3 act STAT1c 125
O=C(CNC(=O)c1ccncc1)N/N=C/c1ccccc1[N+](=O)[O-]	none
COc1ccc(NC(=O)Cc2c(F)cccc2Cl)c(OC)c1	none
COCCn1c(C)cc(C(=O)CSc2nc3ccccc3c(=O)n2Cc2ccco2)c1C	STAT1 act 152, APP 5'UTR act 181 | STAT1 activ conf 236 | NFkB act STAT1ct 149 | STAT3 act STAT1c 127
CCC(=O)Nc1cccc(NC(=S)NC(=O)c2ccccc2)c1	STAT1 act 151 | STAT1 activ conf 162 | NFkB act STAT1ct inactive | STAT3 act STAT1c 114
Cc1ccc2c(c1)NC(=O)CC(c1ccccc1)=N2	none
Cc1cccn2cc(-c3ccc(S(=O)(=O)N4CCOCC4)cc3)nc12	none
Cc1ccc(-c2cc(N)n(-c3ccccc3)n2)cc1	STAT1 act 154, NF-kB neuron act 4.7 | STAT1 activ conf 173 | NFkB act STAT1ct inactive | STAT3 act STAT1c inactive
O=C(COC(=O)CNC(=O)c1ccc(-c2ccccc2)cc1)NCc1ccco1	none
CC(C)C(=O)N1CCN(c2ccc(NC(=O)c3ccc([N+](=O)[O-])o3)cc2Cl)CC1	STAT1 act 153.4 | STAT1 activ conf inactive | NFkB act STAT1ct inactive | STAT3 act STAT1c 111.0
CC(=O)Nc1ccc2c(c1)C(=O)c1ccccc1C2=O	STAT1 act 156, APP 5'UTR act 186, NF-kB neuron act 3.9 | STAT1 activ conf 203 | NFkB act STAT1ct 139 | STAT3 act STAT1c inactive
CC(=O)Nc1nc2ccc(Br)cc2s1	STAT1 act 173.6 | STAT1 activ conf 205.2 | NFkB act STAT1ct 141.3 | STAT3 act STAT1c 112.2
NC(=O)C1=C[C@H](C2CCCCC2)C[C@H](OCc2ccc(CO)cc2)O1	STAT1 act 171, NF-kB neuron act 3.8 (no result: STAT3 act, STAT3 inh) | STAT1 activ conf 163 | NFkB act STAT1ct 142 | STAT3 act STAT1c 164
O=C(Nc1nnc(-c2ccco2)s1)C1CC1	none
COc1ccc(N/C=C/C(=O)c2ccc3c(c2)OCO3)cc1OC	STAT1 act 161.1 | STAT1 activ conf 178.2 | NFkB act STAT1ct 135.8 | STAT3 act STAT1c inactive
CCOC(=O)C1=C(COC(=O)C2(C)CC2(Cl)Cl)NC(=O)NC1c1ccccc1 (stereo not drawn)	none
Clc1ccc(-c2ccc(/C=N/Nc3nncc(-c4ccccc4)n3)o2)cc1	none
CC(Sc1ccccc1)C(=O)NN=C1CCN(C)CC1 (stereo not drawn)	none
Cc1c(NC(=O)C(C)N(c2ccccc2)S(C)(=O)=O)c(=O)n(-c2ccccc2)n1C (stereo not drawn)	none
C/C(=N\NC(=O)c1cccs1)c1ccc2c(c1)OCO2	none
Cc1ccc(O)c(C=Nc2cc(C)ccc2O)c1	none
CCOC(=O)c1c(C)[nH]c(C(=O)CSc2ccccc2)c1C	STAT1 act 154, APP 5'UTR act 160, NF-kB neuron act 3.6 | STAT1 activ conf 234 | NFkB act STAT1ct inactive | STAT3 act STAT1c inactive
Cc1occc1C(=O)Nc1ccc2ccccc2c1	STAT1 act 156, APP 5'UTR act 164, NF-kB neuron act 9.3 | STAT1 activ conf 207 | NFkB act STAT1ct inactive | STAT3 act STAT1c 152
CCCc1cc(=O)n2[nH]c(C(F)(F)F)nc2n1	none
Cc1ccc(COc2ccc(/C=N/O)cc2)cc1	STAT1 act 176, NF-kB neuron act 6.3 | STAT1 activ conf 203 | NFkB act STAT1ct 136 | STAT3 act STAT1c 129
CCOC(=O)Cn1cc(C#N)c2ccccc21	none
O=C(Nc1ccc(N2CCCC2)c(Cl)c1)c1ccc([N+](=O)[O-])o1	STAT1 act 159, NF-kB neuron act 4.3 | STAT1 activ conf inactive | NFkB act STAT1ct 133 | STAT3 act STAT1c inactive
COC(=O)CSc1nc2cc(C)ccc2cc1C#N	STAT1 act 156.4, APP 5'UTR act 137.8, NF-kB neuron act 6.29 | STAT1 activ conf 224.3 | NFkB act STAT1ct 141.6 | STAT3 act STAT1c inactive
COc1cccc(C(=O)Nc2nc(-c3ccncc3)cs2)c1	none

Bioassay records as filed in PubChem.
